Assay results published in PMC3899454 (Clinical Drug Investigation, 2013).

Assays:
[1] = cited from earlier work
[2] = compared with insulin glargine; cited from earlier work
[3] = Safety and tolerability after a single dose; type: in vivo, human; conditions: 24 subjects
Summary of the method: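 Single 0.4 U/kg s.c. thigh dose given at 0800–1000 h. Safety assessed by adverse events (severity and relationship graded by investigator), physical examination, vital signs, ECG, biochemistry, hematology, urinalysis and hypoglycemia. Confirmed hypoglycemia: plasma glucose <3.1 mmol/L or ADA 'severe'. Treatment-emergent: onset from dosing to 7 days post-dose. Blood glucose sampled to 120 h.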

insulin lispro
Effect of hepatic dysfunction on glucodynamic response [1]: did not appear to affect the glucodynamic response

insulin degludec
Pharmacokinetic properties in subjects with renal impairment ([1]; varying degrees of impaired renal function): pharmacokinetic properties were also preserved in subjects with renal impairment | Variability of glucose-lowering effect [2]: four times less variable glucose-lowering effect | Adverse events (other than hypoglycemia) or medical events of special interest ([3]; single s.c. dose 0.4 U/kg): No adverse events | Injection-site reactions ([3]; single s.c. dose 0.4 U/kg into the thigh): No injection-site reactions were reported | Severe hypoglycemic episodes ([3]; single s.c. dose 0.4 U/kg, ADA definition of severe): none of these episodes were categorized as severe

insulin aspart
Impact of hepatic impairment and renal impairment on pharmacokinetics ([1]; single-dose pharmacokinetic studies): no significant impact

insulin detemir
Pharmacokinetics in subjects with renal or hepatic impairment [1]: no clinically relevant difference in pharmacokinetics
